Reference: PMC5987874 (The Journal of General Physiology, 2018)
Substitutions are numbered along the chain they refer to. Like-named read-outs stand apart in the source and are kept apart here.

Legend:
Assay in all cases: Whole-cell voltage clamp, Zn^2+ modulation of GAQ gating
Type in all cases: cell-based
human Hv1 WT = biological target: T1, human Hv1 WT (Homo sapiens, UniProt Q96D96)
T1 sequence (Q96D96 1-273): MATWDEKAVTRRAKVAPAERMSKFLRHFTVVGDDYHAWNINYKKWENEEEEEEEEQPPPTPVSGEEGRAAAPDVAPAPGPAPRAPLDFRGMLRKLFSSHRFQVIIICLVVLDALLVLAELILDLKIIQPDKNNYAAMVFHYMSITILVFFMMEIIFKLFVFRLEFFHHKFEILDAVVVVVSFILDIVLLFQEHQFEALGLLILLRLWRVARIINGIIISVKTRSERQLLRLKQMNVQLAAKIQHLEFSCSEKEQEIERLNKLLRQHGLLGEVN
In short: (§1)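 Whole-cell patch clamp at ~21°C. Pipette and bath (mM): ~80 TMA-MeSO3, 100 Bis-Tris, 8 HCl, pH 6.5, 310–320 mOsm. ZnCl2 was diluted into bath solution and applied by gravity superfusion, at least 2 min per change. Test step voltage was set per construct from its V0.5. G_STEP = end-of-step current/(V−V_REV). Effect = 1 − G_Zn/G_control, fitted to the Hill equation. IC50 and nH are means ± SEM from separate cells. ΔpIC50 was tested by unpaired t test, P<0.05.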

human Hv1 H140A-H193A = biological target: T2, human Hv1 H140A-H193A (Homo sapiens, UniProt Q96D96, H140A/H193A)
T2 sequence (Q96D96 1-273 H140A/H193A): T1 sequence (Q96D96 1-273) with H140A, H193A
In short: as §1

human Hv1 E119A-H193A = biological target: T3, human Hv1 E119A-H193A (Homo sapiens, UniProt Q96D96, E119A/H193A)
T3 sequence (Q96D96 1-273 E119A/H193A): T1 sequence (Q96D96 1-273) with E119A, H193A
In short: as §1

human Hv1 D123H-H193A = biological target: T4, human Hv1 D123H-H193A (Homo sapiens, UniProt Q96D96, D123H/H193A)
T4 sequence (Q96D96 1-273 D123H/H193A): T1 sequence (Q96D96 1-273) with D123H, H193A
In short: as §1

human Hv1 D130H-H193A = biological target: T5, human Hv1 D130H-H193A (Homo sapiens, UniProt Q96D96, D130H/H193A)
T5 sequence (Q96D96 1-273 D130H/H193A): T1 sequence (Q96D96 1-273) with D130H, H193A
In short: as §1

human Hv1 D185H-H193A = biological target: T6, human Hv1 D185H-H193A (Homo sapiens, UniProt Q96D96, D185H/H193A)
T6 sequence (Q96D96 1-273 D185H/H193A): T1 sequence (Q96D96 1-273) with D185H, H193A
In short: as §1

[1] = VSTEP 100 mV, calculated as log (IC50)
[2] = VSTEP 80 mV, calculated as log (IC50)
[3] = read-out: Mean IC50 @ VSTEP, VSTEP 80 mV, pH 6.5, mean of fits in separate cells

nH, fit of the mean data to a Hill function (human Hv1 WT; Fig. 2C): 0.8
Hill value (human Hv1 WT; VSTEP 100 mV): 0.81
pIC50 (human Hv1 WT; [1]): 5.44
nH, fit of the mean data to a Hill function (human Hv1 H140A-H193A; Fig. 2C): 1.5
Mean ΔpIC50 = (pIC50_1 - pIC50_2) (human Hv1 H140A-H193A; H140A-H193A vs H140A): −1.65
Mean ΔpIC50 = (pIC50_1 - pIC50_2) (human Hv1 H140A-H193A; H140A-H193A vs H193A): −1.30
Mean ΔpIC50 = (pIC50_1 - pIC50_2) (human Hv1 H140A-H193A; H140A-H193A vs WT): −2.68
Hill value (human Hv1 H140A-H193A; VSTEP 100 mV): 1.57
IC50 (human Hv1 H140A-H193A; VSTEP 100 mV): 1.7 ± 0.3 mM
pIC50 (human Hv1 H140A-H193A; [1]): −2.76
IC50 (human Hv1 H140A-H193A; read-out: IC50, fit of the mean data to a Hill function, Fig. 2C): 1.74 mM
Mean ΔpIC50 = (pIC50_1 - pIC50_2) (human Hv1 E119A-H193A; E119A-H193A vs E119A): −1.60
Mean ΔpIC50 = (pIC50_1 - pIC50_2) (human Hv1 E119A-H193A; E119A-H193A vs H193A): −0.5
nH, fit of the mean data to a Hill function (human Hv1 E119A-H193A; Fig. 4A): 0.8
Hill value (human Hv1 E119A-H193A; VSTEP 100 mV): 0.78
pIC50 (human Hv1 E119A-H193A; [1]): −3.56
IC50 (human Hv1 E119A-H193A; read-out: IC50, fit of the mean data to a Hill function, Fig. 4A): 274 µM
Mean ΔpIC50 = (pIC50_1 - pIC50_2) (human Hv1 D123H-H193A; D123H-H193A vs H193A): 0.47
nH, fit of the mean data to a Hill function (human Hv1 D123H-H193A; Fig. 4B): 0.9
Hill value (human Hv1 D123H-H193A; VSTEP 80 mV): 1.06
pIC50 (human Hv1 D123H-H193A; [2]): −4.54
IC50 (human Hv1 D123H-H193A; read-out: IC50, fit of the mean data to a Hill function, Fig. 4B): 28.6 µM
IC50 (human Hv1 D123H-H193A; [3]): 36 µM
Mean ΔpIC50 = (pIC50_1 - pIC50_2) (human Hv1 D130H-H193A; D130H-H193A vs D130H): −0.16
Mean ΔpIC50 = (pIC50_1 - pIC50_2) (human Hv1 D130H-H193A; D130H-H193A vs H193A): 1.44
nH, fit of the mean data to a Hill function (human Hv1 D130H-H193A; Fig. 4C): 0.6
Hill value (human Hv1 D130H-H193A; VSTEP 120 mV): 0.91
pIC50 (human Hv1 D130H-H193A; VSTEP 120 mV, calculated as log (IC50)): 5.51
IC50 (human Hv1 D130H-H193A; read-out: IC50, fit of the mean data to a Hill function, Fig. 4C): 5.6 µM
Mean ΔpIC50 = (pIC50_1 - pIC50_2) (human Hv1 D185H-H193A; D185H-H193A vs D185H): −0.84
Mean ΔpIC50 = (pIC50_1 - pIC50_2) (human Hv1 D185H-H193A; D185H-H193A vs H193A): 0.52
nH, fit of the mean data to a Hill function (human Hv1 D185H-H193A; Fig. 4D): 0.6
Hill value (human Hv1 D185H-H193A; VSTEP 80 mV): 0.60
pIC50 (human Hv1 D185H-H193A; [2]): −4.54
IC50 (human Hv1 D185H-H193A; read-out: IC50, fit of the mean data to a Hill function, Fig. 4D): 26.7 µM
IC50 (human Hv1 D185H-H193A; [3]): 37.9 µM
Compound: [Cl-].[Cl-].[Zn+2] [Zn^2+, ZnCl2]
